# Laboratory results as given in ChEMBL document CHEMBL4689842, “EUbOPEN Chemogenomics Library wave 1” (2021).
# Test system: U2OS
# Assay: Multiplex assay against U2OS
# Assay type: toxicity, cell-based
# Details: human
# In short: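 Values for tubulin, mitochondrial-mass and membrane-permeability phenotypes are per cents of cells with healthy nuclei. These cells were identified by CellPathfinder machine-learning gating of live cells that had been stained at seeding with Hoechst33342, BioTracker Green Microtubule Cytoskeleton Dye, MitoTracker Red and Annexin V Alexa Fluor 680 and imaged on a CQ1 microscope at 37°C and 5% CO2 after compound addition. The gating first set Hoechst high-intensity objects apart from normal cells, then split normal cells into healthy, pyknosed or fragmented nuclei, and pyknosed cells into mitotic or apoptotic.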
# [1] = 12 h, 1 µM, compound concentration 1 uM, replicate 1
# [2] = 12 h, 1 µM, compound concentration 1 uM, replicate 2
# [3] = 12 h, 10 µM, compound concentration 10 uM, replicate 1
# [4] = 12 h, 10 µM, compound concentration 10 uM, replicate 2
# [5] = 24 h, 1 µM, compound concentration 1 uM, replicate 1
# [6] = 24 h, 1 µM, compound concentration 1 uM, replicate 2
# [7] = 24 h, 10 µM, compound concentration 10 uM, replicate 1
# [8] = 24 h, 10 µM, compound concentration 10 uM, replicate 2
# [9] = 48 h, 1 µM, compound concentration 1 uM, replicate 1
# [10] = 48 h, 1 µM, compound concentration 1 uM, replicate 2
# [11] = 48 h, 10 µM, compound concentration 10 uM, replicate 1
# [12] = 48 h, 10 µM, compound concentration 10 uM, replicate 2
smiles,measurement,setting,value
COc1cc(N2CCN(C)CC2)ccc1Nc1ncc2c(n1)N(C)c1ccccc1C(=O)N2C,Population Apoptotic (%),[1],33%
same,Population Fragmented Nuclei (%),[1],12%
same,Population Healthy Nuclei (%),[1],72%
same,Population Hoechst High Intensity Objects (%),[1],6%
same,Population Membrane Permeable-Phenotype (%),[1],6%
same,Population Mitochondria Different-Phenotype (%),[1],25%
same,Population Mitotic Cells (%),[1],66%
same,Population Normal (%),[1],93%
same,Population Pyknosed Nuclei (%),[1],14%
same,Population Tubulin-Different-Phenotype (%),[1],17%
same,Total Cell Count,[1],199
same,Population Apoptotic (%),[2],40%
same,Population Fragmented Nuclei (%),[2],5%
same,Population Healthy Nuclei (%),[2],82%
same,Population Hoechst High Intensity Objects (%),[2],4%
same,Population Membrane Permeable-Phenotype (%),[2],9%
same,Population Mitochondria Different-Phenotype (%),[2],21%
same,Population Mitotic Cells (%),[2],60%
same,Population Normal (%),[2],95%
same,Population Pyknosed Nuclei (%),[2],12%
same,Population Tubulin-Different-Phenotype (%),[2],15%
same,Total Cell Count,[2],104
same,Population Apoptotic (%),[3],60%
same,Population Fragmented Nuclei (%),[3],11%
same,Population Healthy Nuclei (%),[3],66%
same,Population Hoechst High Intensity Objects (%),[3],7%
same,Population Membrane Permeable-Phenotype (%),[3],22%
same,Population Mitochondria Different-Phenotype (%),[3],96%
same,Population Mitotic Cells (%),[3],39%
same,Population Normal (%),[3],92%
same,Population Pyknosed Nuclei (%),[3],21%
same,Population Tubulin-Different-Phenotype (%),[3],99%
same,Total Cell Count,[3],177
same,Population Apoptotic (%),[4],66%
same,Population Fragmented Nuclei (%),[4],15%
same,Population Healthy Nuclei (%),[4],61%
same,Population Hoechst High Intensity Objects (%),[4],5%
same,Population Membrane Permeable-Phenotype (%),[4],21%
same,Population Mitotic Cells (%),[4],33%
same,Population Normal (%),[4],94%
same,Population Pyknosed Nuclei (%),[4],23%
same,Population Tubulin-Different-Phenotype (%),[4],100%
same,Total Cell Count,[4],42
same,Population Apoptotic (%),[5],29%
same,Population Fragmented Nuclei (%),[5],11%
same,Population Hoechst High Intensity Objects (%),[5],5%
same,Population Membrane Permeable-Phenotype (%),[5],3%
same,Population Mitochondria Different-Phenotype (%),[5],8%
same,Population Mitotic Cells (%),[5],70%
same,Population Normal (%),[5],94%
same,Population Pyknosed Nuclei (%),[5],12%
same,Population Tubulin-Different-Phenotype (%),[5],8%
same,Total Cell Count,[5],187
same,Population Apoptotic (%),[6],50%
same,Population Fragmented Nuclei (%),[6],9%
same,Population Healthy Nuclei (%),[6],75%
same,Population Hoechst High Intensity Objects (%),[6],6%
same,Population Membrane Permeable-Phenotype (%),[6],6%
same,Population Mitochondria Different-Phenotype (%),[6],12%
same,Population Mitotic Cells (%),[6],50%
same,Population Normal (%),[6],93%
same,Population Pyknosed Nuclei (%),[6],14%
same,Population Tubulin-Different-Phenotype (%),[6],6%
same,Total Cell Count,[6],101
same,Population Apoptotic (%),[7],69%
same,Population Fragmented Nuclei (%),[7],18%
same,Population Healthy Nuclei (%),[7],50%
same,Population Hoechst High Intensity Objects (%),[7],7%
same,Population Membrane Permeable-Phenotype (%),[7],19%
same,Population Mitochondria Different-Phenotype (%),[7],94%
same,Population Mitotic Cells (%),[7],30%
same,Population Normal (%),[7],92%
same,Population Pyknosed Nuclei (%),[7],30%
same,Population Tubulin-Different-Phenotype (%),[7],97%
same,Total Cell Count,[7],204
same,Population Apoptotic (%),[8],76%
same,Population Fragmented Nuclei (%),[8],11%
same,Population Healthy Nuclei (%),[8],63%
same,Population Hoechst High Intensity Objects (%),[8],8%
same,Population Membrane Permeable-Phenotype (%),[8],30%
same,Population Mitochondria Different-Phenotype (%),[8],93%
same,Population Mitotic Cells (%),[8],23%
same,Population Normal (%),[8],91%
same,Population Pyknosed Nuclei (%),[8],25%
same,Population Tubulin-Different-Phenotype (%),[8],66%
same,Total Cell Count,[8],44
same,Population Apoptotic (%),[9],42%
same,Population Fragmented Nuclei (%),[9],7%
same,Population Healthy Nuclei (%),[9],77%
same,Population Membrane Permeable-Phenotype (%),[9],4%
same,Population Mitochondria Different-Phenotype (%),[9],5%
same,Population Mitotic Cells (%),[9],57%
same,Population Pyknosed Nuclei (%),[9],14%
same,Population Tubulin-Different-Phenotype (%),[9],8%
same,Total Cell Count,[9],182
same,Population Apoptotic (%),[10],60%
same,Population Fragmented Nuclei (%),[10],5%
same,Population Healthy Nuclei (%),[10],76%
same,Population Hoechst High Intensity Objects (%),[10],3%
same,Population Membrane Permeable-Phenotype (%),[10],9%
same,Population Mitochondria Different-Phenotype (%),[10],16%
same,Population Mitotic Cells (%),[10],40%
same,Population Normal (%),[10],96%
same,Population Pyknosed Nuclei (%),[10],18%
same,Population Tubulin-Different-Phenotype (%),[10],11%
same,Total Cell Count,[10],88
same,Population Apoptotic (%),[11],84%
same,Population Fragmented Nuclei (%),[11],21%
same,Population Healthy Nuclei (%),[11],42%
same,Population Hoechst High Intensity Objects (%),[11],7%
same,Population Membrane Permeable-Phenotype (%),[11],18%
same,Population Mitotic Cells (%),[11],15%
same,Population Normal (%),[11],92%
same,Population Pyknosed Nuclei (%),[11],35%
same,Population Tubulin-Different-Phenotype (%),[11],82%
same,Total Cell Count,[11],297
same,Population Apoptotic (%),[12],63%
same,Population Fragmented Nuclei (%),[12],11%
same,Population Healthy Nuclei (%),[12],46%
same,Population Hoechst High Intensity Objects (%),[12],19%
same,Population Membrane Permeable-Phenotype (%),[12],33%
same,Population Mitochondria Different-Phenotype (%),[12],90%
same,Population Mitotic Cells (%),[12],36%
same,Population Normal (%),[12],80%
same,Population Pyknosed Nuclei (%),[12],42%
same,Population Tubulin-Different-Phenotype (%),[12],61%
same,Total Cell Count,[12],57
